rCAG RNA binder = r(CAG) repeat RNA binding | TO-PRO-1 dye displacement fluorescence | 370,000 compounds, 1.3% hits | AID 651821 | inhibition, % at 3 µM;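 active = inhibition above the plate cutoff, the mean of all test compounds on that plate plus 3 SD, cut at about 35% in these data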;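 also: 0% = DMSO alone and 100% = 100 µM mitoxantrone as full dye displacement; higher means more dye released from RNA so lower well fluorescence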
core dimer inh = blocks dimerization of HCV core protein. TR-FRET GST/Flag-core106 dimerization, 1536-well. inhibition, % at 5 µM. 300,000 compounds, 0.33% hits. AID 1899;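 active = inhibition above the mean of all tested compounds plus 3 SD, set per screening campaign, cut at about 45% in these data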
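Test system: GST/Flag-tagged HCV core106 proteins; Medium: KF-containing HEPES buffer, pH 7.45, DTT, CHAPS, BSA; Times: compound-protein-antibody incubation 4 h at 22.5 °C; Detection: TR-FRET 671 and 617 nm emission; Benchmarks: wells lacking GST-core106 and wells with excess unlabelled core106.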
NadD block = blocks S. aureus nicotinate mononucleotide adenylyltransferase. inhibition, % at 20 µM. purified NadD enzyme, colorimetric absorbance read-out. 360,000 compounds, 0.78% hits; in the data active = inhibition above about 26%
ABHD5-PLIN5 inh = ABHD5-PLIN5 protein interaction inhibition | 360,000 compounds, 0.78% hits | inhibition, % at 4 µM | AID 602281 | Split G. princeps luciferase complementation, luminescence, 4 h | Q00G26+Q8WTS1;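 active = inhibition above the mean inhibition across every tested compound plus 3 SD, cut at about 22% in these data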;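 also: 0% = DMSO only wells and the 100% control is not disclosed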
Target sequence (Q00G26 whole entry, looked up): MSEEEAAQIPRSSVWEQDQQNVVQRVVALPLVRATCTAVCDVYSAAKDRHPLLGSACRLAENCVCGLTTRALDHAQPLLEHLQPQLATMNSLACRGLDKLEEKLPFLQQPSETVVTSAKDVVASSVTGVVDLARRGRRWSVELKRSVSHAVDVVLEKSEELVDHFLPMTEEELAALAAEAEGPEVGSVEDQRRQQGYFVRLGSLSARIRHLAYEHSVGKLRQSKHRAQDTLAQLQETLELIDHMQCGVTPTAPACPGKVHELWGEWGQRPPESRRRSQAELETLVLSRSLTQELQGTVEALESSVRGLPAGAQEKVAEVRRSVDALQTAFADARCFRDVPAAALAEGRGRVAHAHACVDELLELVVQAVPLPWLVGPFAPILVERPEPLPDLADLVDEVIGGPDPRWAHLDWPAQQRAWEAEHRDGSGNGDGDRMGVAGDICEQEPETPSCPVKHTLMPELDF
Target sequence (Q8WTS1 whole entry, looked up): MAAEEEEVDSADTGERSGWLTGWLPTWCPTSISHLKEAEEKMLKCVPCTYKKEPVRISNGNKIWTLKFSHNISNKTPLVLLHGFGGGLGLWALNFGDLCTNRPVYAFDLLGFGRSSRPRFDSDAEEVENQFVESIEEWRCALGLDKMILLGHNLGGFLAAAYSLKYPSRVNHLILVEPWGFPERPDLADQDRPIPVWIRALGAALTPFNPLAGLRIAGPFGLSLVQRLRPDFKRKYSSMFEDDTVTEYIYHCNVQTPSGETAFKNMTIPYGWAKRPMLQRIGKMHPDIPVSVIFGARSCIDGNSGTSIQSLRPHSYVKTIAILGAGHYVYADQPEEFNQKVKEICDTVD
ABHD5 PLIN5 conf = ABHD5-PLIN5 interaction inhibition, confirmed. shares compounds with ABHD5-PLIN5 inh. biochemical ABHD5-PLIN5 interaction, luminescence. inhibition, % at 4 µM. 2,200 compounds, 67% hits. AID 651612; in the data active = inhibition above about 23%;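 also: 0% = DMSO vehicle wells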
HNF4 split-luc = HNF4 split-luciferase signal hit, counter-screen | shares compounds with ABHD5-PLIN5 inh | HNF4 dimerization, luminescence, biochemical | inhibition, % at 4 µM | 2,200 compounds, 77% hits | AID 651674;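 active = mean inhibition across replicate wells exceeding the computed hit threshold, cut at about 13% in these data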;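 also: light from luciferase halves that rejoin when HNF4 fusion proteins dimerize; 0% = DMSO only wells and the 100% control is not given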
Starred values were filed as active, the others as inactive; . = no result shown. An excerpt weighted towards active compounds, which were near 2.6% of everything screened.

SMILES	rCAG RNA binder	core dimer inh	NadD block	ABHD5-PLIN5 inh	ABHD5 PLIN5 conf	HNF4 split-luc
O=C(O)CCS(=O)(=O)c1nc(-c2cccs2)cc(C(F)(F)F)n1	2	4	5	28*	59*	66*
CCN(CC)CCN1C(=O)/C(=C\c2ccc(Cl)c([N+](=O)[O-])c2)SC1=Nc1ccc(OC)cc1	7	-9	5	39*	27*	14*
O=S(=O)(Nc1nc2ccccc2nc1NCc1ccco1)c1ccc(F)cc1	31	5	6	25*	5	6
O=C(NCc1ccccn1)[C@@H]1CCCN1C(=O)[C@@H]1CCCN1C(=O)c1cccc(Cl)c1	0	.	2	1	.	.
Cc1ccccc1NS(=O)(=O)c1cccc(C(=O)Nc2cccc(C(=O)O)c2)c1	13	11	-4	-4	.	.
CCCCCC(=O)Nc1cccc(C2=NOC3(C2)C[C@H](C(N)=O)N(C(=O)COc2ccc(Cl)cc2)C3)c1 (some centres undefined)	5	12	5	0	.	.
Oc1cccc(Nc2ccccc2)c1	1	.	-1	2	.	.
CC(C)(C)OC(=O)NCc1ccccc1/C=C/S(=O)(=O)NCc1ccccc1	0	.	.	.	.	.
Cc1nc([N+](=O)[O-])c(Br)n1CC(=O)c1ccc2ccccc2c1	6	23	5	25*	53*	36*
N#C/C(=C/c1ccc(N2CCOCC2)o1)c1nc2ccccc2[nH]1	-29	-91	0	27*	32*	50*
Cc1cc(NS(=O)(=O)c2ccc(NC(=O)/C=C/c3ccc(C)o3)cc2)nc(C)n1	23	-1	1	29*	51*	60*
COc1c(C)cc(C(O)c2ncc(-c3cccc(F)c3)[nH]2)cc1C (centres undefined)	3	.	-8	1	.	.
O=C(NN1C(=O)/C(=C/c2cc([N+](=O)[O-])ccc2O)SC1=S)c1ccccc1O	.	4	.	.	.	.
COc1cccc(C(=O)/C=C/Nc2ccc(S(=O)(=O)Nc3nc(C)cc(C)n3)cc2)c1	29	-10	10	6	.	.
O=P(CCCCCCCCCP(=O)(c1ccccc1)c1ccccc1)(c1ccccc1)c1ccccc1	-7	37	12	23*	-1	-1
CC1(c2ccc([N+](=O)[O-])cc2)Nc2ccccc2S1 (centres undefined)	12	5	-3	35*	-5	-9
Cc1cc(N2CCCC2)c(F)cc1/C=C\[N+](=O)[O-]	-2	.	7	47*	97*	95*
CCOC(=O)/C=C1\CN(C(C)c2ccccc2)S(=O)(=O)c2ccccc21 (centres undefined)	-3	-2	15	59*	7	4
Cn1c(=O)c(C(=O)COC(=O)c2cc(-c3ccco3)nc3ccccc23)c(N)n(Cc2ccccc2)c1=O	.	9	.	.	.	.
O=c1c(C(c2ccccc2)c2c(O)nc3n(c2=O)CCS3)c(O)nc2n1CCS2	6	2	2	25*	56*	59*
Cc1ccc(Cc2c(-c3ccco3)nc3ccc(C)cn23)cc1	20	.	11	37*	14	34*
C=C(C(=O)c1ccccc1)C(C)CC(=O)c1ccccc1 (centres undefined)	-7	5	-2	14	.	.
CC(C)CNC(=O)OCc1cn(Cc2cccc(C(F)(F)F)c2)nn1	-1	.	.	.	.	.
CCCCc1c(-c2ccc(F)cc2)ncn1CCc1ccccc1OC	2	.	-2	-10	.	.
CC(C)C[C@H]1COc2cccc(F)c2S(=O)(=O)N1Cc1cn(Cc2ccco2)nn1	2	.	.	.	.	.
SMILES	rCAG RNA binder	core dimer inh	NadD block	ABHD5-PLIN5 inh	ABHD5 PLIN5 conf	HNF4 split-luc
CCc1cc(=O)oc2c(CN3CCCC3)c(O)c(Cl)cc12	3	-2	-3	1	.	.
COc1cccc(C2CC(=O)N3CN(c4cccc(Cl)c4C)CSC3=C2C#N)c1OC (centres undefined)	15	1	5	-22	.	.
O=C(Nc1ccc(S(=O)(=O)Nc2ncccn2)cc1)c1cccc(Br)c1	-1	.	-5	6	.	.
O=C(NCc1ccccc1)C(c1ccc(C(F)(F)F)cc1)n1c(=O)c(-c2ccco2)nc2ccccc21 (centres undefined)	36*	.	.	74*	95*	44*
Clc1cccc(Cc2c(-c3ccco3)nc3ccc(Cl)cn23)c1	26	.	28	71*	86*	102*
Cc1ccc(S(=O)(=O)n2cccc2/C=C/[N+](=O)[O-])cc1	25	.	11	46*	101*	102*

Bioassay records (PubChem BioAssay)
